Measured values as given in ChEMBL document CHEMBL4152234, “Aminobenzothiazole derivatives stabilize the thermolabile p53 cancer mutant Y220C and show anticancer activity in p53-Y220C cell lines” (Eur J Med Chem, 2018).
Activity calls are given as the source filed them. The calls are words filed in the database; no cut-off is given here.

Experiments:
[1] = test system: Huh-7; test: Antiproliferative activity against p53 Y220C mutant knockout human HuH7 cells up to 120 uM after 72 hrs by CellTiter-Glo assay; type: functional, cell-based
[2] = Solubility of the compound in water; type: physicochemical; conditions: buffer
[3] = test system: Huh-7; test: Antiproliferative activity against human HuH7 cells harboring p53 Y220C mutant after 72 hrs by CellTiter-Glo assay; type: functional, cell-based; conditions: Huh-7, 72 h
Outline: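 Cells were exposed to compound for 72 h and viability read by CellTiter-Fluor or CellTiter-Glo 2.0. Quadruplicate technical replicates, normalized to blank (viability = 1) and no-cell (viability = 0) controls. Confirmed in at least 2 independent biological replicates. IC50 derived from the dose-response data.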

[4] = molecular target: T1, Cellular tumor antigen p53 (Homo sapiens, UniProt P04637, Y220C); test: Binding affinity to p53 Y220C mutant (unknown origin)
[5] = test system: Cellular tumor antigen p53 (Homo sapiens), P04637 [Y220C]; test: Binding affinity to p53 Y220C mutant (unknown origin) assessed as change in melting temperature at 250 uM
[6] = molecular target: T1, Cellular tumor antigen p53; test: Binding affinity to N-terminal His6-tagged p53 DNA binding domain Y220C mutant (94 to 312 residues) (unknown origin) expressed in Escherichia coli C41 by ITC
[7] = test system: Cellular tumor antigen p53 (Homo sapiens), P04637 [Y220C]; test: Binding affinity to p53 Y220C mutant (unknown origin) assessed as change in melting temperature
[8] = test system: Cellular tumor antigen p53 (Homo sapiens), P04637 [Y220C]; test: Binding affinity to p53 Y220C mutant (unknown origin) assessed as change in melting temperature at 1 mM

With `CCN(CC)c1nc2c(C(=O)O)c(O)c(I)c(-n3cccc3)c2s1` the Activity [1] was “inactive”.
In the case of `CNC(=O)c1cc(I)c(-n2cccc2)c(I)c1O`, the solubility [2] is reported as “Insoluble”.
For `CCCSc1cc(C(=O)O)c(O)c(I)c1-n1cccc1`, the IC50 [3] was 150 µM.
For `CCN(CC)c1nc2c(C(=O)OC)c(O)c(I)c(-n3cccc3)c2s1`, the solubility [2] was “Insoluble”.
In the case of `O=C(O)c1cc(I)c(-n2cccc2)c(I)c1O`, the Kd [4] is reported as 21 µM, the solubility [2] is reported as “Soluble” and the ΔTm [5] is reported as 1.8 °C. The Kd [6] was 21 µM.
Work on `CCN(CC)C1CCN(Cc2cc(C#CCNc3ccccc3)cc(I)c2O)CC1` yielded a ΔTm [7] of 4 °C.
With `COC(=O)c1cc(I)c(-n2cccc2)c(I)c1O` the solubility [2] was “Insoluble”.
For `CN(C)CCNC(=O)c1cc(I)c(-n2cccc2)c(I)c1O`, the solubility [2] was “Insoluble”.
With `O=C(O)c1cc(I)cc(I)c1O` the Kd [4] was 820 µM, the solubility [2] was “Soluble” and the ΔTm [8] was 0.6 °C.
